PubChem BioAssay AID686919 (Broad Institute, 2013)
The source made the active and inactive calls.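 Rule for the calls: active = remaining cruzain activity at or below half of the DMSO control at 10 µM, implied only; inactive = remaining activity above half of control.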

These compounds were tested on cruzain (cruzipain) [Trypanosoma cruzi] (assay: cruzain protease inhibitors, dose response, mechanism study for T. cruzi phenotypic hit project, biochemical, dry powder, percent inhibition (AID 686919)). Details: recombinant cruzain, Z-Phe-Arg-AMC fluorescence rate; at 10 µM (top of the series).
In short: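 System: purified recombinant cruzain enzyme / Medium: 100 mM NaOAc pH 5.5, 5 mM DTT, 0.01% Triton X-100 / Times: 5 min room-temperature enzyme–compound preincubation, followed by 3 min rate reading / Measured by: kinetic AMC fluorescence, excitation 355 nm, emission 460 nm / Evaluation: release rate versus DMSO control / Controls: DMSO vehicle control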

Structure (SMILES)	remaining cruzain activity (% of DMSO control)
CN(C)C(=O)c1cccc(-c2ccc([C@H]3[C@H](CO)N4CCCCN(C(=O)C5CCCCC5)C[C@@H]34)cc2)c1	72.3% (inactive)
CN(C)C(=O)c1cccc(-c2ccc([C@H]3[C@H](CO)N4CCCCN(C(=O)C5CCC5)C[C@@H]34)cc2)c1	106% (inactive)
CN(C)C(=O)c1cccc(-c2ccc([C@H]3[C@H](CO)N4CCCCN(C(=O)C5CC5)C[C@@H]34)cc2)c1	104% (inactive)
O=C(C1CCC1)N1CCCCN2[C@@H](CO)[C@H](c3ccc(Br)cc3)[C@@H]2C1	133% (inactive)
CN(C)C(=O)c1cccc(-c2ccc([C@H]3[C@H](CO)N4CCCCN(C(=O)CC5CC5)C[C@@H]34)cc2)c1	83.3% (inactive)
